# PolyA inh = blocks polyadenylation in yeast reporter cells | S. cerevisiae SKY197-pL101 polyadenylation reporter, beta-gal luminescence; efflux-impaired pdr1/pdr3 knockout yeast; score 100 = 6 SD above DMSO | activity score, % at 12 µM | actives 0.02% (n = 300,000) | AID 1875;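 active means lowest replicate activity score at least 50, where 100 means six control SD above control mean; inconclusive means lowest score under 50 but half or more replicates reach 50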;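 further: yeast exposed to compound for 9 h at 30 °C; higher score means more reporter readthrough which indicates perturbed polyadenylation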
# HSF1 inhib = HSF1 inhibition | NIH3T3-HGL HSE-luciferase, MG132-induced, luminescence 8 h; active compounds read low | actives 0.77% (n = 300,000) | activity change, negative = inhibition, % at 7.5 µM (by protocol);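 active means more than half of replicate wells show activity change below -50%, luminescence cut by over half; inconclusive means some wells, but at most half, below -50%; inactive means no replicate well below -50%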;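 further: luciferase reports HSF-1 transcriptional activity via heat shock element; 0% = median of DMSO wells and -100% = zero luminescence signal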
# STAT3 act = STAT3 signaling activation | U3A cells, IL-6 STAT3-luciferase reporter, luminescence; 100% = signal with IL-6 EC80 alone | AID 871 | activation (% of control), % at 5.6 µM | actives 0.91% (n = 190,000);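 active means activation above the screen-wide mean of compound activation plus 3 SD, cut at about 130% in these data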;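 further: 0% = background luminescence of wells with medium and substrate only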
#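 Test system: Human STAT1-deficient U3A cells with stable STAT3-luciferase reporter | Also added: Interleukin-6, 33 ng/mL | Timing: Compound pre-incubation 1 h before IL-6, then 6 h stimulation at 37 °C | Technique: Luciferase reporter luminescence | Read-out: Percent of IL-6-only median luminescence | Benchmarks: IL-6-only wells as 100% reference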
# AHR activator = activates the human aryl hydrocarbon receptor; P35869; AHR-responsive luciferase reporter cells, luminescence; activation, % at 5 µM; actives 2.5% (n = 320,000); in the data active means activation above about 47%;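 further: 0% = vehicle wells and 100% = reference agonist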
# PERK inh = human PERK inhibition, primary cell-based screen; AID 1416; Q9NZJ5; actives 0.17% (n = 220,000); inhibition, % at 5.6 µM; CHO PERK-DD fusion, SEAP luminescence translation reporter;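 active means inhibition above the mean inhibition of all tested compounds plus 3 SD, set separately per screening campaign, cut at about 2.9% in these data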;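 further: PERK kinase domain activated by AP20187 dimerizer at 100 nM; 0% = DMSO with dimerizer and 100% = rapamycin at 8.4 µM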
# Hsp70 act = switches on Hsp70 transcription | HeLa Hsp70 promoter luciferase reporter, luminescence; scaled: vehicle 0, proteasome-inhibitor control 100% | activation, % at 10 µM | actives 0.04% (n = 200,000);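 active means activation above the mean across all tested compounds plus 3 SD, cutoff set per campaign, cut at about 5.5% in these data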;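 further: 100% = MG132 at 30 µM as the positive control and 0% = DMSO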
# Starred values were filed as active, the others as inactive; ? = inconclusive; · = no result given. An excerpt weighted towards active compounds, which were near 3.6% of everything screened.
SMILES,PolyA inh,HSF1 inhib,STAT3 act,AHR activator,PERK inh,Hsp70 act
Cc1[nH]n(-c2ccccc2)c(=O)c1N=Nc1ccc(F)cc1,-9,-3,·,65*,·,·
CC(C)Sc1n[nH]c2nc3c(c(=O)n12)C1(CCCC1)Cc1ccccc1-3,·,·,106,·,1,1
Cn1cc(C(C[N+](=O)[O-])c2ccccc2)c2ccccc21 (stereo unspecified),10,1,·,2,·,·
CCOC(=O)N1CCC(N2Cc3cccc(C(=O)Nc4cccc(F)c4)c3C2=O)CC1,-6,0,90,-4,0,0
Cc1ccc(NC(=O)NCc2cccn2C)cc1C,-12,-2,·,10,·,·
COc1cc(/C=N/O)ccc1Oc1cnccn1,3,-5,·,1,·,·
CCOC(=O)COn1c(=O)c(-c2cc3ccccc3o2)[n+]([O-])c2ccccc21,17,22,151*,62*,0,0
CC(C)c1ccc(N(C(=O)CNC(=O)c2ccco2)C(C(=O)NC2CCCC2)c2cccnc2)cc1 (stereo unspecified),13,4,·,-3,·,·
Cc1cccc2c(N=Nc3ccccc3)c(O)[nH]c12,-17,26,·,76*,·,·
C=CCOn1c(=O)c(-c2cc3ccccc3o2)[n+]([O-])c2ccccc21,4,13,119,64*,0,0
COC(=O)/C(=C\c1ccc2c(c1)c1ccccc1n2C)NC(=O)c1ccccc1,-3,8,100,76*,0,0
O=C(NCCc1ccc(Cl)cc1)c1cc2ccccn2n1,2,21,·,0,1,·
O=C(OCC(=O)N1CCOCC1)c1c(Cl)ccc(Cl)c1Cl,8,-3,88,48*,-1,1
Cc1cccc(/C=N/NC(=O)CN2CCCCCCC2)c1,3,-76*,109,8,1,0
CC1CN(C(=O)CSc2nnc(CNC(=O)c3ccc(S(=O)(=O)N(C)C)cc3)o2)CC(C)O1 (stereo unspecified),21,-7,·,5,·,·
Cc1ccccc1/C=N/Nc1nc2ccccc2[nH]1,-6,177,87,65*,-1,0
Oc1ccc2ccccc2c1C=NCc1cn2ccsc2n1,-20,-3,113,66*,2,0
O=C(Nc1nc2ccccc2[nH]1)c1ccccc1F,-14,-75*,13,3,1,-1
CCOc1ccc(S(=O)(=O)Nc2cc(SCC(=O)O)c(O)c3ccccc23)cc1,4,3,·,·,·,·
Cc1ccc(CN2CC(C(=O)NNC(=O)c3ccc(F)cc3)CC2=O)cc1 (stereo unspecified),·,·,·,-1,·,·
C=CCn1cccc(C(=O)Nc2cc(OC)ccc2OC)c1=O,-3,2,89,60*,0,0
CCC(=O)Nc1cccc(-c2cn3ccsc3n2)c1,9,-6,92,54*,-2,0
O=C(NCc1ccco1)C(=O)NCC(c1ccco1)N1CCOCC1 (stereo unspecified),4,-69*,102,0,1,0
Cc1ccc(-c2[nH]nc(N)c2N=Nc2ccccc2C)cc1,-5,-8,93,62*,0,0
Cc1cccc(C(=O)NC2CCN(C(=O)Nc3ccc(F)cc3)CC2)c1,3,-54*,·,3,·,·
SMILES,PolyA inh,HSF1 inhib,STAT3 act,AHR activator,PERK inh,Hsp70 act
O=[N+]([O-])c1cccc(-c2ccc(/C=N/n3c(-c4ccccc4)n[nH]c3=S)o2)c1,1,-5,108,10,1,0
CC(C)(C)c1ccc(C(=O)N2CCN(C(=O)c3ccco3)CC2)cc1,0,4,·,0,·,·
COc1ccc(C(=O)Nc2ccncc2)c(OC)c1,-14,6,79,-5,0,0
CN(/N=C/c1cccnc1)c1cnc2ccccc2n1,-14,18,152*,32,0,0
O=C(CSc1nc2ccccc2n1S(=O)(=O)c1ccccc1)N1CCCCC1,7,-56*,87,-3,0,0
Cc1cc(C)c(C)c(S(=O)(=O)NCc2ccncc2)c1C,20,-3,·,2,·,·
O=C(COc1ccccc1)Nc1ccc(S(=O)(=O)Nc2ncccn2)cc1,16,-7,117,5,0,0
CCCNC(=O)c1ccc2c(=O)c(O)c(-c3ccc(F)cc3)[nH]c2c1,-14,3,·,70*,·,·
Cc1cc2c(C)nc(Cc3ccccc3)nc2o1,-1,1,104,54*,1,0
CCOCC(=O)Nc1nc2ccc(C)cc2s1,-11,25,77,-4,0,1
O=C1CCN(Cc2ccc(Br)cc2)CCN1[C@H](CO)Cc1ccccc1,13,4,·,4,·,·
Cc1nc2ccccc2c(=O)n1/N=C/c1ccccn1,-12,-7,96,3,3.0*,0
Cc1ccc(-c2nc3cc(N)ccc3o2)c(C)c1,-8,11,68,18,1,0
CCCCn1c(N)c(N(CC)C(=O)c2cc(S(=O)(=O)N3CCCCCC3)ccc2OC)c(=O)[nH]c1=O,-1,-2,·,2,·,·
N/C(=N/OC(=O)c1ccccc1Cl)c1ncc([N+](=O)[O-])s1,-10,133,·,54*,1,·
COc1ccccc1-c1nc(-c2ccc(Br)cc2)no1,10,39,135*,64*,-1,0
Cc1ccc([N+](=O)[O-])cc1N/C=C/C(=O)c1ccco1,-19,11,134*,17,-1,0
CCCCn1c(NC(=O)c2ccccc2)nc2ccccc21,-19,-19,96,73*,-1,0
CN1CCSc2ccc(C(=O)Nc3cccc(F)c3)cc21,-1,117,·,126*,-1,·
CCN(CC)C(=O)C1CCCN(c2ccc([N+](=O)[O-])cc2/C=N/NC(=O)c2ccc([N+](=O)[O-])cc2)C1 (stereo unspecified),-14,-78*,100,3,2,0
Cc1ccc(S(=O)(=O)N2c3ccccc3NC(=O)C2CC(=O)Nc2ccccc2)cc1 (stereo unspecified),27,-1,108,64*,0,0
CN1CCSc2ccc(C(=O)NCc3ccccc3)cc21,14,12,·,62*,·,·
O=C(COc1ccc2ccccc2c1)NNC(=O)Cc1ccccc1,6,0,88,0,1,0
Cc1cccc(CSCCNC(=O)COc2ccc(Cl)cc2)c1,8,-56*,102,2,1,0
Cc1cccc(/C=N\NC(=O)c2ccccc2-n2cccc2)c1,16,7,91,34,2,0
SMILES,PolyA inh,HSF1 inhib,STAT3 act,AHR activator,PERK inh,Hsp70 act
O=C(O)C(Cc1ccc(O)cc1)N1C(=O)c2ccccc2C1=O (stereo unspecified),6,-4,·,1,·,·
CCOC(=O)C(=CNc1cc(OC)ccc1-n1cccc1)C(=O)OCC,-10,-1,·,12,1,·
O=C(O)c1cccc(NC(=S)NC(NC(=O)c2ccco2)C(Cl)(Cl)Cl)c1 (stereo unspecified),-2,-61*,·,3,2,·
c1ccc2c(c1)oc1c(N3CCOCC3)ncnc12,-3,-3,107,73*,0,0
COc1ccc(/C=C/C(=O)NCC(=O)N/N=C/c2cccs2)cc1,5,6,·,3,·,·
COc1cc2nc(N(C)C)nc(N)c2cc1OC,-2,-8,112,65*,1,0
CCCn1nc(NC(=O)CC(C)C)c2cc3cccc(C)c3nc21,-4,-6,·,5,·,·
CCc1ccc(NC(=O)c2ccc3ncsc3c2)cc1,?,19,110,·,1,0

# Screens (PubChem)
